Measured values gathered from unrelated publications.
Compare with care: the assays were run in different laboratories.
Target: Receptor-type tyrosine-protein kinase FLT3 (FLT3, Homo sapiens, UniProt P36888)
One construct used (P36888 27-993): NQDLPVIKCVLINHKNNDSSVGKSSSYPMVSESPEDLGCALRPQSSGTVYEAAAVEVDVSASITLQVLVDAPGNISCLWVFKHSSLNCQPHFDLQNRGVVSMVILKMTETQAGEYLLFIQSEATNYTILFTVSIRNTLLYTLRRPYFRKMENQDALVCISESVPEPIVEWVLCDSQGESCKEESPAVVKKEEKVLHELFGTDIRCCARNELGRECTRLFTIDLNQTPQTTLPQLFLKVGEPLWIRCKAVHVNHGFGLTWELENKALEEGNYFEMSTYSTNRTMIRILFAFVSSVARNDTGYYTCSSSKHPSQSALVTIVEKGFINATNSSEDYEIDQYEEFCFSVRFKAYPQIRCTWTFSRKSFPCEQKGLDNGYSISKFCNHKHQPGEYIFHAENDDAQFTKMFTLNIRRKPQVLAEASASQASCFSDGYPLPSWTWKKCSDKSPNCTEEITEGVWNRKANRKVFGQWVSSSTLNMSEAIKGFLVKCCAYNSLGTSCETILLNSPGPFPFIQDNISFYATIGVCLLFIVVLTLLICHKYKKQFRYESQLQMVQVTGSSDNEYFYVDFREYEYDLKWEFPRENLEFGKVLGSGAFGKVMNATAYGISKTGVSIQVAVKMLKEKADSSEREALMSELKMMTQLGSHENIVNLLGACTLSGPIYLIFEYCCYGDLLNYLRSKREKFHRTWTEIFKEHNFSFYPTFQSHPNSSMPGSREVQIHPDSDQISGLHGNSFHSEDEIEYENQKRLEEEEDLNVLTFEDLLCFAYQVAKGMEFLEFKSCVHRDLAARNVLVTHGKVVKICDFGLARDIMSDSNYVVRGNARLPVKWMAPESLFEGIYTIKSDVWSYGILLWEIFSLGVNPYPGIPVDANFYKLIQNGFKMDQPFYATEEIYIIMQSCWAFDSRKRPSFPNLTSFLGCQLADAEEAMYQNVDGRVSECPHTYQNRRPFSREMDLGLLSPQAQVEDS

SMILES | assay | quantity | value
CCCNc1ccnc(Nc2cccc(-c3cccnc3)c2)n1 | enzyme activity, inhibitor | IC50 | < 6 nM
Cc1ccc(C(=O)Nc2ccc(Oc3cc4cnn(C)c4cc3-c3cn[nH]c3)c(F)c2)c(=O)n1-c1ccc(F)cc1 | cell growth or viability, ATP luminescence | IC50 | 7 nM
CN(C)c1ncnc(-c2ccc3nc(Nc4cc(CN5CCN(C(=O)CC(F)(F)F)CC5)ccn4)[nH]c3c2)c1Cl | target engagement in cells, BRET | EC50 | > 50000 nM
COc1ccc2c(Oc3ccc4c(C(=O)Nc5ccccc5N)cccc4c3)ccnc2c1 | enzyme activity, inhibitor | IC50 | > 500 nM
c1cc(Nc2nccc(NC3CCCCC3)n2)cc(-c2ncco2)c1 | enzyme activity, inhibitor | IC50 | 336 nM
Cc1cc(Nc2cc3ncccc3c(N[C@@H]3C[C@H]4CC[C@@H](C3)N4CCC#N)n2)n[nH]1 | target engagement in cells, inhibitor, BRET | IC50 | 2000 nM
Cc1cc(Nc2cc(CN3CCOCC3)c3nc(C)c(Cc4ccc(Cl)cc4F)n3n2)n[nH]1 | enzyme activity, inhibitor, TR-FRET | IC50 | 4 nM
C[C@H](c1ccnc(Nc2nc3ccc(-c4cc(N(C)C)ncn4)cc3[nH]2)c1)N1CCN(C(=O)CC(F)(F)F)CC1 | target engagement in cells, BRET | EC50 | 22000 nM
CN(C)c1ccc(C=C2C(=O)Nc3ccccc32)cc1 | enzyme activity, inhibitor, radiometric | IC50 | 70 nM
C[C@H](Nc1ccnc(Nc2cccc(-c3cccnc3)c2)n1)C(=O)O | enzyme activity, inhibitor | IC50 | > 23000 nM
